From ChEMBL document CHEMBL4811272, “A new sulfated triterpene glycoside from the sea cucumber Colochirus quadrangularis, and evaluation of its antifungal, antitumor and immunomodulatory activities” (Bioorg Med Chem, 2021) come the findings set out here.

Assay [1] is described as follows: Cytotoxicity against human HO-8910 cells assessed as reduction in cell viability by sulforhodamine B assay. Type of assay: functional, cell-based. Summed up:
(§1)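 Cells were kept in RPMI-1640 with 10% FBS, 2 mM L-glutamine, 50 μM β-mercaptoethanol and penicillin/streptomycin, at 37 °C in 5% CO2. SRB assay used 100, 10, 1, 0.1 and 0.01 μM, each in triplicate. Percent inhibition was calculated against solvent control OD. IC50 came from Logit curve fitting and is the mean of three independent experiments.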

The subject of assay [2] is Bel-7402. The experiment in a line: Antitumor activity against human Bel-7402 cells implanted in BALB/c-nu mouse assessed as tumor growth inhibition at 500 mg/kg, IG administered everyday for 7 days relative to control. The settings on record: Bel-7402, po, 168 h, time 7 day, read-out: TGI. Type of assay: functional.
The next assay has as its system CCRF S-180. The experiment in a line: Antitumor activity against mouse S-180 cells implanted in KM mouse assessed as tumor growth inhibition at 0.5 mg/kg, IG administered everyday for 7 days relative to control. The following applies: CCRF S-180, po, 168 h, time 7 day, read-out: TGI. It counts as functional. Summed up:
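S-180 or H22 cells, about 2.5 × 10⁶ per mouse, injected s.c. in the right axilla of wild-type KM mice. Randomized after 24 h and dosed intragastrically for 7 days; sacrificed 24 h after the last dose. TGI = (W_C − W_T)/W_C × 100% from average tumor weight. n = 8; one-way ANOVA vs vehicle.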

Assay [3] deals with Bel-7402. Nature of the assay: Antitumor activity against human Bel-7402 cells implanted in BALB/c-nu mouse assessed as tumor growth inhibition at 5 mg/kg, IG administered everyday for 7 days relative to control. It counts as functional. The settings on record: Bel-7402, po, 168 h, time 7 day, read-out: TGI.
Assay [4] has as its system Bel-7402. The experiment in a line: Antitumor activity against human Bel-7402 cells implanted in BALB/c-nu mouse assessed as T/C ratio at 50 mg/kg, IG administered everyday for 7 days relative to control. Type of assay: functional. The following applies: time 7 day.
Assay [5] relates to Bel-7402. The experiment in a line: Antitumor activity against human Bel-7402 cells implanted in BALB/c-nu mouse assessed as tumor growth inhibition at 50 mg/kg, IG administered everyday for 7 days relative to control. It counts as functional. The following applies: Bel-7402, po, 168 h, time 7 day, read-out: TGI.
In a further assay the test system is HMEC-1. The experiment in a line: Antimigratory activity against human HMEC-1 cells assessed as inhibition of cell migration by transwell assay. Type of assay: functional, cell-based. Summed up:
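HMEC-1 endothelial cells seeded and exposed to compound. Proliferation read by SRB and migration by Transwell. IC50 calculated from three independent experiments.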

Assay [6] relates to HCT-116. The experiment in a line: Cytotoxicity against human HCT-116 cells assessed as reduction in cell viability by sulforhodamine B assay. Type of assay: functional, cell-based. Summed up: as §1
The subject of the next assay is HL-60. The experiment in a line: Cytotoxicity against human HL-60 cells assessed as reduction in cell viability by sulforhodamine B assay. Type of assay: functional, cell-based. Summed up:
as §1
For orientation: Sulforhodamine B stains cellular protein and so reports cell mass.

Assay [7] relates to HCT-116. Nature of the assay: Induction of apoptosis in human HCT-116 cells assessed as increase in necrotic cells measured upto 2 times of IC50 concentration by annexin V staining based flow cytometry analysis. It counts as functional, cell-based. Summed up:
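HCT-116 cells treated with vehicle or three compound concentrations, collected, and stained with Annexin V-FITC and propidium iodide in the dark at 4 °C. Flow cytometry quadrants: Q4 live, Q3 early apoptotic, Q2 late apoptotic, Q1 necrotic. n = 3; ANOVA vs vehicle.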

A further assay has as its system Pyricularia oryzae. The experiment in a line: Antifungal activity against Pyricularia oryzae P-2B by measuring minimum morphological deformation concentration. It counts as functional. The following applies: read-out: MEC.
Assay [8] deals with Mus musculus. The experiment in a line: Immunomodulatory activity in cyclophosphamide-immunosuppressed KM mouse assessed as improved in phagocytosis function in at 50 to 500 mg/kg, IG once daily measured after 14 days. The settings on record: dose 50-500 mg/kg, time 14.0 day. It counts as functional, organism-based. Summed up:
(§2)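 KM mice dosed intragastrically once daily for 14 days at 5, 50 or 500 mg/kg; vehicle 0.5% CMC-Na. CTX 50 mg/kg i.p. on days 7, 9 and 11. 1 h after the last dose, 25% Indian ink given i.v. at 0.1 mL/10 g. Blood (20 µL) taken at 2 and 10 min, lysed in 2 mL water, OD 680 nm read. K and α calculated with body, liver and spleen weights. n = 8.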

Assay [9] deals with Vascular endothelial growth factor receptor 2 (Mus musculus, UniProt P35918). The experiment in a line: Inhibition of VEGFR2 in mouse NIH/3T3 cells assessed as reduction of VEGF-stimulated phosphorylation. Type of assay: cell-based. Summed up:
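NIH/3T3 fibroblasts transfected to overexpress VEGFR-2 or PDGFR-β, starved 24 h, then given compound. Stimulation: VEGF 500 ng/mL for VEGFR-2 cells, PDGF-BB 150 ng/mL for PDGFR-β cells. Cells fixed in 4% paraformaldehyde and probed with PY-99 anti-phosphotyrosine, secondary IgG and HRP-avidin. OD 405 nm read after ABTS; IC50 from three independent experiments.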

For the next assay, the system named is Candida albicans. The experiment in a line: Antifungal activity against Candida albicans ATCC 76615 by microplate reader assay. The settings on record: ATTCC76615. Type of assay: functional. Summed up:
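Broth microdilution read by optical density at 630 nm. MIC80 is the first well with about 80% less growth than the drug-free well. Each concentration was run in three replicate wells, and values are means of three independent experiments.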

The subject of assay [10] is Mus musculus. The experiment in a line: Immunomodulatory activity in cyclophosphamide-immunosuppressed KM mouse assessed as increase in carbon particle clearance index in at 50 to 500 mg/kg, IG once daily measured after 14 days. It counts as functional, organism-based. The following applies: dose 50-500 mg/kg, time 14.0 day. Summed up: as §2

SMILES strings stand for the structures. pIC50: −log10 of the molar value. Activity calls are given as the source filed them. The calls are words filed in the database; no cut-off is given here.

Vascular endothelial growth factor receptor 2, sequence (P35918 whole entry): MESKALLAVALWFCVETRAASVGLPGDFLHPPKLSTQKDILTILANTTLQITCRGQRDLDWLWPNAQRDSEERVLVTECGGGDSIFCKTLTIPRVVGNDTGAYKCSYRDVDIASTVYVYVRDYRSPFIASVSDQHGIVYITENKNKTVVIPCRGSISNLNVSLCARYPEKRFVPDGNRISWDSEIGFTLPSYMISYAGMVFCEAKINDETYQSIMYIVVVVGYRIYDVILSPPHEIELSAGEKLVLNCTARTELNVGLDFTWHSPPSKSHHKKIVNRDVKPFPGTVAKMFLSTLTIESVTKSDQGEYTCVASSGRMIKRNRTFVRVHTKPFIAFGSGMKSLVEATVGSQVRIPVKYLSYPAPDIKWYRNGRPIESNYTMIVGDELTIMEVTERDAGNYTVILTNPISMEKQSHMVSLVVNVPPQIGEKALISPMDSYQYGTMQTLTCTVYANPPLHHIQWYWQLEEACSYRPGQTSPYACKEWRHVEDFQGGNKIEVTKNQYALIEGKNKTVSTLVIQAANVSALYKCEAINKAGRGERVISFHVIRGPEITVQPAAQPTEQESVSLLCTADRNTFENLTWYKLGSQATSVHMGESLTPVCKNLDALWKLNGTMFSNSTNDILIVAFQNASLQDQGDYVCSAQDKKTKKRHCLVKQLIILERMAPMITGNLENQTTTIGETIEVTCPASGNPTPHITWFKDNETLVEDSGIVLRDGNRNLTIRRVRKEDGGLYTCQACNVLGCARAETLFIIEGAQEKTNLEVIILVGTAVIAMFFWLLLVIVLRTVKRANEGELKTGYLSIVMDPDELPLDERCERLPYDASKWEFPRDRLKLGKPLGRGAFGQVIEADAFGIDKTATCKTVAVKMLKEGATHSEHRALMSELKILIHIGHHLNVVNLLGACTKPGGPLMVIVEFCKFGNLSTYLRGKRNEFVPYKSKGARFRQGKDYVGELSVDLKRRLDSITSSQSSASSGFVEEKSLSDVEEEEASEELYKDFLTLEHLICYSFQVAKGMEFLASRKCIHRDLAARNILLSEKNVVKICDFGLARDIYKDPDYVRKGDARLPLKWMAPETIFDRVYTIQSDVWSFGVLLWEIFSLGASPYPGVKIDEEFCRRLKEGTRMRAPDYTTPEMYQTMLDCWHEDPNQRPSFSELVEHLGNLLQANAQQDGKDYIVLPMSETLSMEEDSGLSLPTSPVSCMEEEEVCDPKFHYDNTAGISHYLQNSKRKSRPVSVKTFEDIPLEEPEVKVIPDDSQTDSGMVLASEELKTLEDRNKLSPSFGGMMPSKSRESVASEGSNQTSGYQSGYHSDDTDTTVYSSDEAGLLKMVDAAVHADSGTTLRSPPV

Turning to `C=C(C)CCC[C@]1(C)OC(=O)[C@]23CC[C@@H]4C(=CCC5C(C)(C)[C@@H](O[C@@H]6OC[C@@H](OS(=O)(=O)[O-])[C@H](O)[C@H]6O[C@@H]6O[C@H](C)[C@@H](O[C@@H]7OC[C@@H](O)[C@H](O[C@@H]8O[C@H](CO)[C@@H](O)[C@H](OC)[C@H]8O)[C@H]7O)[C@H](O)[C@H]6O)CC[C@@]54C)[C@]2(C)C[C@H](OC(C)=O)[C@@H]31.[Na+]` (stereo not given in full), the pIC50 (in general, the IC50 on a negative log10 scale, so that one unit is a factor of ten) in assay [1] was 5.71; with HMEC-1, 7.30; in the assay on HCT-116 [6], 5.87; in the assay with HL-60, 6.22; in assay [9], 5.66. The inhibition in vivo at 500 mg/kg in the assay on Bel-7402 [2] was determined as 58.6%. For the same compound, the inhibition in vivo at 0.5 mg/kg in the assay on CCRF S-180 came out at 21.6%. In the assay on Bel-7402 [3], the inhibition in vivo at 5 mg/kg was 50.1%. Moreover, in the assay on Bel-7402 [4], the T/C (usually the result in the treated group divided by that in the control group, in per cent) stood at 42.2%. Besides, in the assay on Bel-7402 [5], the inhibition in vivo at 50 mg/kg stood at 58.2%. The outcome in the assay with HCT-116 [7], with Mus musculus [8] and in the assay on Mus musculus [10] was Active. In addition, the minimal effective concentration in the assay on Pyricularia oryzae was not above 16 µg/mL. Further, the MIC80 – broadly, the lowest concentration that inhibits either 80% of growth or 80% of the strains tested, depending on the study – in the assay on Candida albicans worked out at 4 µg/mL.
